The values below come from ChEMBL document CHEMBL3351945, “Effect of dehydroepiandrosterone derivatives on the activity of 5α-reductase isoenzymes and on cancer cell line PC-3” (Bioorg Med Chem, 2014).

The source made the active and inactive calls. The rule behind the calls is not given here.

The nature of data set [1]: (§1) Cytotoxicity against human PC3 cells assessed as growth inhibition at 50 uM after 48 hrs by SRB assay. Type of data set: functional. Particulars: PC-3, 48 h, read-out: GI. The method in brief: (§2)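 PC-3 cells (NCI) were grown in RPMI-1640 with 10% FBS, 2 mM L-glutamine, antibiotics/amphotericin B and 1% nonessential amino acids at 37 °C in 5% CO2. Viability exceeded 95% (trypan blue). Cells were seeded at 5000–10000/well, given 24 h, then exposed 48 h to 50 µM compound. Cells were fixed in cold TCA, stained with 0.4% SRB and read at 515 nm after Tris solubilization. Inhibition = 100 − (sample/vehicle absorbance × 100).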
On the technique in general: Sulforhodamine B stains cellular protein and so reports cell mass.

Data set [2] is described as follows: Cytotoxicity against Swiss mouse primary peritoneal macrophages assessed as growth inhibition at 50 uM after 48 hrs by MTT assay. Particulars: for inhibition at 48 h, 50 µM: Swiss, primary peritoneal macrophages, read-out: GI; for growth inhibition (GI): peritoneal macrophage cell, 48 h, 50 µM. (Tetrazolium assays rely on reduction of a dye to a coloured formazan, in cell work by metabolically active cells.)

Data set [3] concerns the target T1, 3-oxo-5-alpha-steroid 4-dehydrogenase 2 (Homo sapiens, UniProt P31213).
T1 sequence (P31213 whole entry): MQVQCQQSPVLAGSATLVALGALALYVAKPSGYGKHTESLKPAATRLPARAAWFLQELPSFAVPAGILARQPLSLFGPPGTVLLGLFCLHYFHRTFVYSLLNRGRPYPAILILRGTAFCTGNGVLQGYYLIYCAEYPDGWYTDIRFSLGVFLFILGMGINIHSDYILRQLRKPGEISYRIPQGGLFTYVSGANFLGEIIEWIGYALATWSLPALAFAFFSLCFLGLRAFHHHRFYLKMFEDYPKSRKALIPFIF
Put plainly: Inhibition of human prostate 5alpha-reductase type 2 assessed as conversion of [3H]testosterone to dihydrotestosterone. More on the design: species or system Prostate gland. The method in brief: (§3)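 Each reaction contained 1 mM DTT in 40 mM sodium phosphate, 2 nM [3H]T and 2 mM NADPH. Type 1 ran at pH 8.0 with 6.31 µM T added and 90 µg solubilized rat liver microsomal protein. Type 2 ran at pH 6.5 with 50 µg human prostate membrane protein. Inhibitors were tested at 1e-11–1e-3 M, in duplicate, 60 min at 37.5 °C. Reactions were stopped with dichloromethane, DHT separated by TLC and radioscanned, and IC50 taken from inhibition curves.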

In data set [4] the target is T2, 3-oxo-5-alpha-steroid 4-dehydrogenase 1 (Rattus norvegicus, UniProt P24008).
T2 sequence (P24008 whole entry): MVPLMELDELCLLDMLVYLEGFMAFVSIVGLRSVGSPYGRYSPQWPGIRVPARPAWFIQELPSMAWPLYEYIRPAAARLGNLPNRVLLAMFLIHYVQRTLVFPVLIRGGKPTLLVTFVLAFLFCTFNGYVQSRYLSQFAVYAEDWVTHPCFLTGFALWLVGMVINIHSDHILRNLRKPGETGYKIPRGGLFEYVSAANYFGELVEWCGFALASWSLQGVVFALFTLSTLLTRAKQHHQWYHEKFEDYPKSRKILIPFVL
Put plainly: Inhibition of rat liver 5alpha-reductase type 1 assessed as conversion of [3H]testosterone to dihydrotestosterone. Put shortly:
as §3

For data set [5], the system named is PC-3. Described as §1. Type of data set: functional. The method in brief:
as §2

By IC50 is commonly meant the concentration at which inhibition is half-maximal. Regarding `CC(=O)N1CCN(c2ccc(OCC3COC(Cn4ccnc4)(c4ccc(Cl)cc4Cl)O3)cc2)CC1` (stereo not given) [KETOCONAZOLE], the inhibition of growth at 50 µM in data set [1] is 85.4%. In data set [2], the inhibition at 48 h, 50 µM was 41.5%. The IC50 result in data set [3] is recorded as “Not Active”.

On to `C[C@]12CC[C@H](OC(=O)C3CCC3)CC1=CC[C@@H]1[C@@H]2CC[C@]2(C)C(Cl)=C(C=O)C[C@@H]12`, for which the IC50 entry in data set [4] is “Not Active”; in data set [3] (read-out: IC50) it was 0.013 µM. The “growth inhibition (GI)” value in data set [5] was “inactive”. Besides, the “growth inhibition (GI)” value in data set [2] is reported as “Non-toxic”.

For the compound `C[C@]12CC[C@H](OC(=O)C3CCCC3)CC1=CC[C@@H]1[C@@H]2CC[C@]2(C)C(Cl)=C(C=O)C[C@@H]12`, the figures for the IC50 entry in data set [4] and in data set [3] (read-out: IC50) were “Not Active” and 0.05 µM, respectively. For the same compound, the “growth inhibition (GI)” value in data set [5] is “inactive”. For the same compound, the “growth inhibition (GI)” value in data set [2] is recorded as “Non-toxic”.

In the case of `CC(C)(C)NC(=O)[C@H]1CC[C@H]2[C@@H]3CC[C@H]4NC(=O)C=C[C@]4(C)[C@H]3CC[C@]12C` [FINASTERIDE], the IC50 in data set [4] (read-out: IC50) stood at 630 µM. Also, the “growth inhibition (GI)” value in data set [5] was “inactive”. The “growth inhibition (GI)” value in data set [2] is reported as “Non-toxic”.

In the case of `C[C@]12CC[C@H](OC(=O)C3CCCCCC3)CC1=CC[C@@H]1[C@@H]2CC[C@]2(C)C(n3ccnc3)=C(C=O)C[C@@H]12`, the IC50 is 320 µM in data set [4] (read-out: IC50) and “Not Active” in data set [3]. Further, the “growth inhibition (GI)” value in data set [5] was “inactive”. The “growth inhibition (GI)” value in data set [2] is on record as “Non-toxic”.

Regarding `C[C@]12CC[C@H](OC(=O)c3ccc(I)cc3)CC1=CC[C@@H]1[C@@H]2CC[C@]2(C)C(n3ccnc3)=C(C=O)C[C@@H]12`, the figures for the IC50 in data set [4] (read-out: IC50) and in data set [3] were 300 µM and “Not Active”, respectively. Moreover, the “growth inhibition (GI)” value in data set [5] was “inactive”. For the same compound, in data set [2], the “growth inhibition (GI)” value is recorded as “Non-toxic”.

For the compound `C[C@]12CC[C@H](OC(=O)C3CCCCC3)CC1=CC[C@@H]1[C@@H]2CC[C@]2(C)C(n3ccnc3)=C(C=O)C[C@@H]12`, the IC50 was 300 µM in data set [4] (read-out: IC50) and “Not Active” in data set [3]. In addition, in data set [5], the “growth inhibition (GI)” value was “inactive”. Moreover, the “growth inhibition (GI)” value in data set [2] was “Non-toxic”.

Turning to `C[C@]12CC[C@H](OC(=O)c3ccc(Br)cc3)CC1=CC[C@@H]1[C@@H]2CC[C@]2(C)C(n3ccnc3)=C(C=O)C[C@@H]12`, the IC50 in data set [4] (read-out: IC50) is 94.5 µM; in data set [3], “Not Active”. The inhibition of growth at 50 µM in data set [1] came to 100%. Besides, the inhibition at 48 h, 50 µM in data set [2] stood at 40.3%.

For `C[C@]12CC[C@H](OC(=O)C3CC3)CC1=CC[C@@H]1[C@@H]2CC[C@]2(C)C(Cl)=C(C=O)C[C@@H]12`, the IC50 entry in data set [4] was “Not Active”; in data set [3] (read-out: IC50) it was 0.0032 µM. For the same compound, the “growth inhibition (GI)” value in data set [5] is “inactive”. Further, the “growth inhibition (GI)” value in data set [2] is on record as “Non-toxic”.

Take `C[C@]12CC[C@H](OC(=O)C3CCCCCC3)CC1=CC[C@@H]1[C@@H]2CC[C@]2(C)C(Cl)=C(C=O)C[C@@H]12`: the values for the half-inhibitory concentration (IC50) entry in data set [4] and in data set [3] (read-out: IC50) were “Not Active” and 0.015 µM, respectively. Also, the “growth inhibition (GI)” value in data set [5] is “inactive”. Also, the “growth inhibition (GI)” value in data set [2] is given as “Non-toxic”.

As to `C[C@]12CC[C@H](OC(=O)C3CC3)CC1=CC[C@@H]1[C@@H]2CC[C@]2(C)C(n3ccnc3)=C(C=O)C[C@@H]12`, the IC50 in data set [4] (read-out: IC50) is 200 µM; in data set [3], “Not Active”. The inhibition of growth at 50 µM in data set [1] turned out to be 100%. Moreover, the inhibition at 48 h, 50 µM in data set [2] was found to be 41.5%.

As to `C[C@]12CC[C@H](OC(=O)c3ccc(F)cc3)CC1=CC[C@@H]1[C@@H]2CC[C@]2(C)C(n3ccnc3)=C(C=O)C[C@@H]12`, the IC50 in data set [4] (read-out: IC50) is 320 µM; in data set [3] it was “Not Active”. Further, the inhibition of growth at 50 µM in data set [1] was determined as 100%. The inhibition at 48 h, 50 µM in data set [2] amounted to 30.1%.

`C[C@]12CC[C@H](OC(=O)C3CCC3)CC1=CC[C@@H]1[C@@H]2CC[C@]2(C)C(n3ccnc3)=C(C=O)C[C@@H]12`: the IC50 is 250 µM in data set [4] (read-out: IC50) and “Not Active” in data set [3]. Also, in data set [5], the “growth inhibition (GI)” value was “inactive”. In addition, in data set [2], the “growth inhibition (GI)” value was “Non-toxic”.

For the compound `C[C@]12CC[C@H](OC(=O)c3ccc(Cl)cc3)CC1=CC[C@@H]1[C@@H]2CC[C@]2(C)C(n3ccnc3)=C(C=O)C[C@@H]12`, the IC50 was 100 µM in data set [4] (read-out: IC50) and “Not Active” in data set [3]. Besides, the inhibition of growth at 50 µM in data set [1] came to 98.2%. For the same compound, the inhibition at 48 h, 50 µM in data set [2] amounted to 29.2%.

With `CC(=O)O[C@H]1CC[C@@]2(C)C(=CC[C@@H]3[C@@H]2CC[C@]2(C)C(n4ccnc4)=C(C=O)C[C@@H]32)C1`, the IC50 result in data set [4] and in data set [3] was “Not Active” throughout. Besides, the inhibition of growth at 50 µM in data set [1] was 56.5%. In addition, the inhibition at 48 h, 50 µM in data set [2] amounted to 36.2%.

`C[C@]12CC[C@H](OC(=O)C3CCCCC3)CC1=CC[C@@H]1[C@@H]2CC[C@]2(C)C(Cl)=C(C=O)C[C@@H]12`: the IC50 entry in data set [4] was “Not Active”; in data set [3] (read-out: IC50), 0.008 µM. Further, in data set [5], the “growth inhibition (GI)” value was “inactive”. Moreover, in data set [2], the “growth inhibition (GI)” value is reported as “Non-toxic”.

Regarding `CC(=O)O[C@H]1CC[C@@]2(C)C(=CC[C@@H]3[C@@H]2CC[C@]2(C)C(Cl)=C(C=O)C[C@@H]32)C1`, the IC50 entry was “Not Active” in data set [4] and 0.05 µM in data set [3] (read-out: IC50). Also, the “growth inhibition (GI)” value in data set [5] is “inactive”. Also, in data set [2], the “growth inhibition (GI)” value is on record as “Non-toxic”.

Regarding `C[C@]12CC[C@H](OC(=O)C3CCCC3)CC1=CC[C@@H]1[C@@H]2CC[C@]2(C)C(n3ccnc3)=C(C=O)C[C@@H]12`, the values for the half-inhibitory concentration (IC50) in data set [4] (read-out: IC50) and in data set [3] were 265 µM and “Not Active”, respectively. Further, the “growth inhibition (GI)” value in data set [5] is “inactive”. Further, the “growth inhibition (GI)” value in data set [2] is “Non-toxic”.
